Reference: ChEMBL document CHEMBL5230161, “Exploring structural effects in a new class of NRF2 inhibitors” (RSC Med Chem, 2023)
In brackets after ≈: the same amount, converted by molar mass. Activity calls are given as the source filed them. No cut-off for these calls is given here.

Legend:
[1] = biological target: T1, Nuclear factor erythroid 2-related factor 2 (Homo sapiens) (UniProt Q16236); experiment: Activation of Nrf2 (unknown origin) assessed as cellular activity; parameters: concentration or dose not given beside the values; conditions: filed as activator
T1 sequence (whole entry): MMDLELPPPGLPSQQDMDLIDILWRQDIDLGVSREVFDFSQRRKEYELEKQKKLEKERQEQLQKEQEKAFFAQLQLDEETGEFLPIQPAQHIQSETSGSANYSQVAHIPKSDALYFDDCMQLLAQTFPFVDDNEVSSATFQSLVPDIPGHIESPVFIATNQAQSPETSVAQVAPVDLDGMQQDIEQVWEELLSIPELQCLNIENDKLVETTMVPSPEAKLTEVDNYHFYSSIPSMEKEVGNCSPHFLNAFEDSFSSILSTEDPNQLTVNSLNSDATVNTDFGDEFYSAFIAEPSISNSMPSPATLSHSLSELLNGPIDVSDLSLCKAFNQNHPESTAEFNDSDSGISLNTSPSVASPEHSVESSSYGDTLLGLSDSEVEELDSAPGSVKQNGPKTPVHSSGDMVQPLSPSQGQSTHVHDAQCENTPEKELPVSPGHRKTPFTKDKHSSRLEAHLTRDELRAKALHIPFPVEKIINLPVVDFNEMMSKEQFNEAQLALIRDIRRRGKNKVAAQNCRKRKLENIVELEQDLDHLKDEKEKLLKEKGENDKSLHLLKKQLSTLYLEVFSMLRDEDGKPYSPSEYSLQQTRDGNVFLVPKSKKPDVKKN

MCF7 [2] = experiment: Inhibition of NRF2/ARE (unknown origin) transfected in human MCF7 cells assessed as cellular activity preincubated with compound for 1 hrs followed by tBHQ addition and measured after 24 hrs by steady-glo luciferase assay relative to control; format: cell-based; parameters: concentration or dose not given beside the values; conditions: time 25.0 hrs, dose or concentration not given here
[3] = Solubility of the compound in pH 7.4 PBS buffer; format: physicochemical
A549 [4] = experiment: Antiproliferative activity against human A549 cells assessed as inhibition of cell growth incubated for 72 hrs by MTT assay; format: functional; parameters: scale not given: the % may be the effect or the level left
How it was run: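 A549 human lung cancer cells exposed to a single 5 μmol L⁻¹ dose for 72 h; viability read by MTT assay.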

[5] = biological target: T1, Nuclear factor erythroid 2-related factor 2 (Homo sapiens); experiment: Inhibition of NRF2 signalling pathway in human A549 cells assessed as decrease in NQO1 mRNA level at 5 to 10 uM incubated for 24 hrs by RT-PCR analysis; format: cell-based; conditions: dose 5-10 µM
How it was run: (§1)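 A549 cells incubated with compound 24 h; NQO1, GCLC, AKR1C2, GCLM mRNA by RT-PCR, normalized to GAPDH and DMSO vehicle; representative of 3 independent experiments.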

[6] = biological target: T1, Nuclear factor erythroid 2-related factor 2 (Homo sapiens); experiment: Inhibition of NRF2 signalling pathway in human A549 cells assessed as decrease in GCLC mRNA level at 5 to 10 uM incubated for 24 hrs by RT-PCR analysis; format: cell-based; conditions: dose 5-10 µM; how it was run: as §1
[7] = biological target: T1, Nuclear factor erythroid 2-related factor 2 (Homo sapiens); experiment: Inhibition of NRF2 signalling pathway in human A549 cells assessed as decrease in AKR1C2 mRNA level at 5 to 10 uM incubated for 24 hrs by RT-PCR analysis; format: cell-based; conditions: dose 5-10 µM; how it was run: as §1
[8] = biological target: T1, Nuclear factor erythroid 2-related factor 2 (Homo sapiens); experiment: Inhibition of NRF2 signalling pathway in human A549 cells assessed as decrease in GCLM mRNA level at 5 to 10 uM incubated for 24 hrs by RT-PCR analysis; format: cell-based; conditions: dose 5-10 µM; how it was run: as §1
A549 [9] = experiment: Antiproliferative activity against human A549 cells assessed as reduction in cell viability incubated for 72 hrs by MTT assay; format: functional, cell-based; conditions: A549, 72 h
NCI-H358 = experiment: Antiproliferative activity against human NCI-H358 cells assessed as reduction in cell viability incubated for 72 hrs by MTT assay; format: functional, cell-based; conditions: NCI-H358, 72 h
A549 [10] = experiment: Induction of cell cycle arrest in human A549 cells assessed as accumulation of cells at G2/M phase at 3 uM incubated for 24 hrs by PI staining based flow cytometric analysis; format: functional
How it was run: (§2)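 A549 or H460 cells synchronized in low-serum medium 12 h, then inhibitor 24 h; propidium iodide staining, flow cytometry, univariate cell-cycle model (Watson pragmatic, G0/1 and G2/M peak constraints); % of total cells as mean ± SE, n = 2-3 independent experiments.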

NCI-H460 [11] = experiment: Induction of cell cycle arrest in human NCI-H460 cells assessed as accumulation of cells at G2/M phase at 3 uM incubated for 24 hrs by PI staining based flow cytometric analysis; format: functional; how it was run: as §2
A549 [12] = experiment: Inhibition of cell migration in human A549 cells at 10 uM incubated for 24 hrs by DAPI staining based transwell migration assay relative to control; format: functional
How it was run: (§3)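 Transwell migration of A549 cells seeded in serum-free medium with DMSO vehicle or compound (1, 5, 10 μmol L⁻¹) in top chamber; bottom medium with compound and 5% FBS chemoattractant; 24 h, filters fixed, unmigrated cells removed, DAPI stain, 9 fields imaged per insert; two inserts per condition, n = 2-3; one- or two-way ANOVA vs vehicle.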

A549 [13] = experiment: Inhibition of cell migration in human A549 cells at 1 uM incubated for 24 hrs by DAPI staining based transwell migration assay; format: functional; how it was run: as §3
A549 [14] = experiment: Inhibition of cell migration in human A549 cells at 5 uM incubated for 24 hrs by DAPI staining based transwell migration assay relative to control; format: functional; how it was run: as §3
A549 [15] = experiment: Induction of cell cycle arrest in human A549 cells assessed as accumulation of cells at G2/M phase at 10 uM incubated for 24 hrs by PI staining based flow cytometric analysis; format: functional; how it was run: as §2
NCI-H460 [16] = experiment: Induction of cell cycle arrest in human NCI-H460 cells assessed as accumulation of cells at G2/M phase at 10 uM incubated for 24 hrs by PI staining based flow cytometric analysis; format: functional; how it was run: as §2
MCF7 [17] = experiment: Inhibition of NRF2/ARE (unknown origin) transfected in human MCF7 cells assessed as cellular activity measured before deprotection of compound preincubated with compound for 1 hrs followed by tBHQ addition and measured after 24 hrs by steady-glo luciferase assay relative to control; format: cell-based; conditions: time 25.0 hrs, dose or concentration not given here
[18] = biological target: T1, Nuclear factor erythroid 2-related factor 2 (Homo sapiens); experiment: Activation of Nrf2 (unknown origin) assessed as cellular activity measured before deprotection of compound; conditions: filed as activator

Activity [1] | SMILES | inhibition (MCF7 [2]) | other results
-7.8% | Cc1cc(C)cc(Nc2ncc(-c3ccccc3)nc2C#N)c1 |  | 
 | Cc1cc(C)cc(Nc2nc(-c3ccccc3)ccc2C#N)c1 | 3.7% | 
-8.7% | Cc1cc(C)cc(Nc2ncc(-c3cccnc3)cc2C#N)c1 |  | 
 | Cc1ccnc(Nc2ncc(-c3ccccc3)cc2C#N)c1 | 46.7% | solubility [3]: 209 µM (≈ 59.8 µg/mL); Activity (A549 [4]): 59.8%; inhibition [5]: Active; inhibition [6]: Active; inhibition [7]: Active; inhibition [8]: Active; IC50 (A549 [9]): 610 nM; IC50 (NCI-H358): 580 nM; Activity (A549 [10]): Active; Activity (NCI-H460 [11]): Active; inhibition at 10 µM (A549 [12]): 79%; inhibition (A549 [13]): inactive; inhibition at 5 µM (A549 [14]): 72%
 | Cc1cc(C)cc(Nc2ncc(-c3ccccc3)cc2C#N)c1 | 38.4% | solubility [3]: 4 µM (≈ 1.2 µg/mL)
-33.9% | Cc1cc(C)cc(Cc2ncc(-c3ccccc3)cc2C#N)c1 |  | 
-66% | COc1cc(Nc2ncc(-c3ccccc3)nc2C#N)cc(OC)c1 |  | 
-18.1% | Cc1cc(C)cc(Nc2nc(C)c(-c3ccccc3)cc2C(N)=O)c1 |  | 
-1.5% | COc1ccc(-c2cnc(Nc3cc(C)cc(C)c3)c(C#N)c2)cc1 |  | 
-11.8% | CCCc1nc(Nc2cc(C)cc(C)c2)c(C#N)cc1-c1ccccc1 |  | 
 | N#Cc1cc(-c2ccccc2)cnc1Nc1cc(C(F)(F)F)ccn1 | 55.3% | 
-23.6% | N#Cc1cc(-c2ccccc2)cnc1Nc1cc(C2CC2)ccn1 |  | 
 | N#Cc1cc(-c2ccccc2)cnc1Nc1cnccn1 | 28.3% | 
 | Cc1cc(C)cc(Nc2nc3ccccc3cc2C#N)c1 | 21.2% | 
-42.7% | Cc1cc(C)cc(Nc2nc3ncccc3cc2C#N)c1 |  | 
-6.3% | Cc1cc(C)cc(Nc2nc(C)c(C(C)C)cc2C#N)c1 |  | 
-0.1% | CCOC(=O)c1ccnc(Nc2ncc(-c3ccccc3)cc2C#N)c1 |  | 
-4.9% | Cc1cc(C)cc(Nc2ncc(-c3ccc(Cl)cc3)cc2C#N)c1 |  | 
-9.5% | Cc1cc(N)cc(Nc2nc3ccccc3cc2C#N)c1 |  | 
 | Cc1cc(C)cc(Nc2nc(C)ccc2C#N)c1 | 6.1% | 
 | Cc1cc(C)cc(Nc2ncc(-c3cccc(O[Si](C)(C)C(C)(C)C)c3)cc2C#N)c1 | 12.6% | 
-131% | N#Cc1cc(-c2ccccc2)cnc1Nc1ccc(Cl)nn1 |  | 

Activity [1] | SMILES | inhibition (MCF7 [2]) | other results
 | N#Cc1c(-c2ccccc2)ccnc1Nc1cc(Br)ccn1 | 7.5% | 
-45.4% | Cc1cc(C)cc(Oc2ncc(-c3ccccc3)cc2C#N)c1 |  | 
 | CCc1ccnc(Nc2ncc(-c3ccccc3)cc2C#N)c1 | 42.3% | 
 | Cc1cc(C)nc(Nc2ncc(-c3ccccc3)cc2C#N)c1 | 20% | 
 | Cc1nc(C)nc(Nc2ncc(-c3ccccc3)cc2C#N)n1 | 9.6% | 
 | Cc1ccnc(Nc2nccc(-c3ccccc3)c2C#N)c1 | 35.4% | 
 | CC(=O)N(c1cc(C)cc(C)c1)c1nc(C)c(-c2ccccc2)cc1C#N | 12.5% | 
 | Cc1cccc(Nc2nc(C)c(-c3ccccc3)cc2C#N)c1 | 40.9% | 
-78.1% | N#Cc1c(-c2ccccc2)ccnc1Nc1ccccn1 |  | 
-13.8% | Cc1cccc(Nc2ncc(-c3ccccc3)cc2C#N)n1 |  | 
 | Cc1cc(C)cc(Nc2ncc(-c3cccc(Cl)c3)cc2C#N)c1 | 18.2% | 
 | CC(C)(C)[Si](C)(C)OCc1ccnc(Nc2ncc(-c3ccccc3)cc2C#N)c1 | 43.3% | 
 | Cc1cc(C)cc(Nc2nc(C)c(-c3ccccc3)cc2C#N)c1 | 54.6% | solubility [3]: 3 µM (≈ 0.94 µg/mL); Activity (A549 [4]): 9.8%; Activity (A549 [15]): Active; Activity (NCI-H460 [16]): Active; inhibition at 10 µM (A549 [12]): 65%
 | Cc1nc(Nc2cccc(CO)c2)c(C#N)cc1-c1ccccc1 | 16.7% | 
 | Cc1cc(Br)cc(Nc2nc(C)c(-c3ccccc3)cc2C#N)c1 | 58.4% | Activity (A549 [4]): 35.3%
-23.3% | COc1cc(OC)cc(-c2cnc(Nc3cc(C)cc(C)c3)c(C#N)c2)c1 |  | 
 | Cc1cc(C)nc(Nc2ncc(-c3ccccc3)cc2C#N)n1 | 11.2% | 
 | Cc1nc(Nc2cccc(I)c2)c(C#N)cc1-c1ccccc1 | 51.8% | Activity (A549 [4]): 26.6%
-32.3% | Cc1cc(Nc2ncc(-c3ccccc3)cc2C#N)cc(C)c1C |  | 
 | Cc1nc(Nc2cc(Br)cc(Br)c2)c(C#N)cc1-c1ccccc1 | 7.7% | 
 | Cc1cc(Nc2nc(C)c(-c3ccccc3)cc2C#N)cc(C)c1C | 37.2% | 
 | Cc1nc(Nc2cccc(C(C)C)c2)c(C#N)cc1-c1ccccc1 | 55.2% | solubility [3]: 0.9 µM (≈ 0.295 µg/mL)

Activity [1] | SMILES | inhibition (MCF7 [2]) | other results
 | Cc1cncc(Nc2ncc(-c3ccccc3)cc2C#N)c1 | 25.3% | 
 | Cc1cc(C)cc(Nc2nc(C)c(-c3cccc(Cl)c3)cc2C#N)c1 | 49.2% | 
-20.3% | Cc1cc(Nc2ncc(-c3ccccc3)cc2C#N)ccn1 |  | 
 | Cc1cncc(Nc2ncc(-c3ccccc3)cc2C#N)n1 | 13.2% | 
-33.9% | Cc1cc(Nc2ncc(-c3ccccc3)cc2C#N)nc(C)n1 |  | 
-42.8% | Cc1cc(C)cc(Nc2ncc(-c3ccncc3)cc2C#N)c1 |  | 
 | Cc1nc(Nc2cc(Cl)cc(Cl)c2)c(C#N)cc1-c1ccccc1 | 15.7% | 
 | Cc1cc(C)cc(Nc2ncc(-c3cc(C)cc(C)c3)cc2C#N)c1 | 25.1% | 
 | Cc1nc(Nc2cccc(C(C)O)c2)c(C#N)cc1-c1ccccc1 (stereo not drawn) | 5.2% | inhibition (MCF7 [17]): 26%
 | Cc1ccc(C)c(Nc2nc(C)c(-c3ccccc3)cc2C#N)c1 | 51% | 
 | Cc1cc(C)cc(Nc2ncc(-c3ccccc3Cl)cc2C#N)c1 | 32.9% | 
-31.8% | N#Cc1c(-c2ccccc2)ccnc1Nc1cc(CO)ccn1 |  | Activity [18]: -4.65%
 | Cc1cc(C)cc(Nc2ncc(-c3cc(Cl)cc(Cl)c3)cc2C#N)c1 | 2.9% | 
-4.5% | COc1ccnc(Nc2nccc(-c3ccccc3)c2C#N)c1 |  | 
 | Cc1cc(C)cc(N(C)c2nc(C)c(-c3ccccc3)cc2C#N)c1 | 21.9% | 
 | N#Cc1cc(-c2ccccc2)cnc1Nc1ccccn1 | 25.5% | 
-29.6% | Cc1ccc(-c2cnc(Nc3cc(C)cc(C)c3)c(C#N)c2)cc1 |  | 
 | COc1ccnc(Nc2ncc(-c3ccccc3)cc2C#N)c1 | 39.7% | 
 | Cc1cc(C)cc(Nc2nccc(-c3ccccc3)c2C#N)c1 | 39% | 
 | Cc1cc(Nc2nc(C)c(-c3ccccc3)cc2C#N)cc(C)c1Br | 25.7% | 
